The list is not random: actives were taken first. Their share in the collection is about 2.3%.
Mcl1 Noxa PPI: disrupts binding of human Mcl-1 to Noxa peptide; Q07820; TR-FRET Mcl-1/Noxa peptide binding, 2 h; inhibition, % at 21.7 µM; 1.5% of 220,000 active; AID 1022;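 active = compounds that cut the protein-peptide binding signal by more than 50% relative to plate controls in a single-dose test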;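 note: His-tagged Mcl-1 with rhodamine Noxa BH3 peptide and terbium anti-His antibody; 0% = Mcl-1 plus Noxa peptide wells and 100% = peptide-only wells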
DSG3 Ab inh: blocks pemphigus antibody binding to human desmoglein-3; P32926; DSG3-coupled beads, scFv-anti-DSG3-GFP binding, flow cytometry; hits give low values; binding (percent of control), % at 10 µM; 0.48% of 310,000 active; AID 588358;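 active = binding more than 3 SD below its plate's average and above zero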;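 note: hits lower antibody fragment binding to DSG3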
Mcl1 Bid PPI: disrupts binding of human Mcl-1 to Bid peptide; inhibition, % at 21.7 µM; Q07820; TR-FRET Mcl-1/Bid-Dy647 peptide binding, 1536-well; 0.97% of 220,000 active;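 active = compounds that cut the binding signal by more than half at the single screening dose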;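 note: His-tagged Mcl-1 with europium anti-His antibody binding Bid BH3 peptide; 0% = Mcl-1 plus peptide wells and 100% = peptide-only wells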
T cell HTS: T cell immune modulation candidate; 2C CD8+ T cell-vesicle binding, flow cytometry; hits give low values; response (vesicle binding), % at 7 µM; 0.068% of 330,000 active; AID 2052;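 active = response, share of CD8 T cells binding vesicles, and their 90th percentile fluorescence all below set limits, cut at about 80% in these data, passing the limit was not always enough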;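 note: values below 100% mean blocked vesicle binding to the CD8+ T cells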
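Test system: purified 2C TCR transgenic mouse naive CD8+ T cells. Probe or stimulus: QL9-peptide-loaded Drosophila micro-vesicles bearing Ld, ICAM-1 and B7-1. Incubation: binding step 1.5 h, 37 °C, antibody labelling 20 min, ice. Measured by: flow cytometry of vesicle-bound cells.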
Bim-Mcl-1: disrupts Bim peptide binding to human Mcl-1 | Q07820 | Bead-based flow cytometry, Bim peptide-Mcl-1 binding | inhibition, % at 10 µM | 0.1% of 190,000 active | AID 1009; in the data active = inhibition above about 40%;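 note: 0% = no compound tracer wells and 100% = peptide blocker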
MCL1 BIM primary: MCL1-BIM-BH3 interaction inhibition (human); 0.68% of 320,000 active; GST-MCL1 / FITC-Bim-BH3 fluorescence polarization; inhibition, % at 10.9 µM; Q07820;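 active = inhibition above the mean inhibition of all tested compounds plus 3 SD, set per campaign, cut at about 40% in these data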;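 note: 0% = DMSO wells and 100% = unlabeled Bim-BH3 peptide control; higher means more loss of mP so more displacement of Bim peptide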
* hit, by the source's call; i = inactive; · = no result shown.

SMILES	Mcl1 Noxa PPI	DSG3 Ab inh	Mcl1 Bid PPI	T cell HTS	Bim-Mcl-1	MCL1 BIM primary
COc1cc(/C=C2\SC(=O)N(Cc3ccc(Cl)cc3)C2=O)cc([N+](=O)[O-])c1O	92*	95	90*	·	0	·
O=C(NCc1ccco1)Nc1ccc2nsnc2c1	16	99	0	436	3	-12
Cc1ccc(OCCCCn2cnc3ccccc32)c(C)c1	28	101	54*	381	1	0
Cc1cccc2c3nc4ccccc4nc3n(CCCN3C(=O)c4ccccc4C3=O)c12	14	83	73*	·	3	·
O=S(=O)(c1ccc(-c2ccon2)s1)N1CCN(c2ccncc2)CC1	72*	·	-14	152	·	0
Cc1cc(-c2nn(-c3ccccc3)cc2/C=C2\SC(N)=NC2=O)ccc1OC(C)C	-3	84	0	270	94*	-5
CC(=O)Nc1cc2nc(C)n(Cc3ccccc3[N+](=O)[O-])c2nc1C	·	116	·	277	·	0
COc1cc(/C=N/NC(=O)CN(Cc2ccco2)S(=O)(=O)c2ccccc2)ccc1O	24	98	-23	0	45*	-2
Fc1ccc(Nc2nc(-c3ccncc3)nc3ccccc23)cc1	23	85*	29	158	-2	8
Cn1cc(CN2C[C@]3(C)C[C@H]2CC(C)(C)C3)c(-c2ccc3c(c2)OCCO3)n1	11	103	-20	261	50*	12
O=C(Nc1ccccc1)NC1CCS(=O)(=O)C1 (centres undefined)	5	113	98*	570	1	4
O=c1oc2ccccc2n1CCn1c2ccccc2c2nc3ccccc3nc21	-34	97	90*	215	12	-5
CC(=O)OCCNc1cc(SCc2ccco2)c2nonc2c1[N+](=O)[O-]	32	98	-17	214	-1	36
Fc1ccc(-c2nnc(-c3ccc4ccccc4c3)o2)cc1	·	95	·	·	·	·
Fc1ccc(CSc2ccc(-c3ccco3)nn2)cc1	4	128	61*	218	-4	10
N#CC(=C1C=C(Br)C(=NO)C=C1Cl)c1cccc2ccccc12	·	99	·	·	·	·
CC(C)[C@H](NC(=O)c1ccco1)C(=O)Nc1ccc(N2CCCCCC2)cc1	·	100	·	·	·	·
COc1ccc(NC(=O)Cc2ccccc2)cn1	11	105	-33	86	1	40*
Cc1nc2ccccc2c2oc(C(=O)Nc3ccc(C(C)C)cc3)cc12	6	107	3	182	-9	3
Cc1ccc(-c2cc(C(=O)OCC(=O)N(C)C3CCS(=O)(=O)C3)c3ccccc3n2)o1 (centres undefined)	78*	100	-61	385	1	22
O=C(O)Cc1sc(Nc2ccc(F)cc2)nc1-c1cccs1	53*	100	-3	318	-3	4
COc1ccc(NC(=O)CSc2ncnc3c2sc2ccccc23)c(OC)c1	79*	102	16	0	1	2
C=CCn1cc(C(=O)NCc2ccco2)c(=O)c2cc(S(=O)(=O)N3CCCCCC3)ccc21	1	104	91*	406	-1	2
c1ccc2sc(N3CCOCC3)nc2c1	44	102	1	385	-4	-1
CCOc1ccc(-c2c(C(=O)N/N=C/c3ccco3)nnn2-c2nonc2N)cc1	·	3.4*	·	534	·	13
SMILES	Mcl1 Noxa PPI	DSG3 Ab inh	Mcl1 Bid PPI	T cell HTS	Bim-Mcl-1	MCL1 BIM primary
Nc1ccccc1C(=O)/C=C/c1ccc2c(c1)OCO2	-5	100	-3	·	-2	1
COc1ccccc1CCC(=O)OCC(=O)Nc1ccc(C(N)=O)cc1	·	94	·	360	·	-2
CCC(CC)C1C(C#N)=C(N)Oc2cc(C)oc(=O)c21 (centres undefined)	15	98	-20	458	1	-12
CC(=O)c1cc2c(cc1NC(=O)c1ccc(Cl)cc1)OCCO2	·	31*	·	225	·	-4
Cc1ccccc1NC(=O)C1c2ccccc2Oc2ccccc21	14	100	-8	159	-4	0
CCCNC(=O)c1c(N)n(-c2cccc(OC)c2)c2nc3ccccc3nc12	16	137	-1	379	0	6
Cc1ccc(C)n1NC(=O)c1cccs1	32	83*	-39	112	0	8
O=C(COC(=O)c1ccco1)Nc1ccccc1[N+](=O)[O-]	20	·	-19	340	0	10
Clc1cccc(Cl)c1C1Nc2cccc3cccc(c23)N1	·	99	·	170	·	14
O=C(CSc1ncnc2scc(-c3ccccc3)c12)N1CCN(Cc2ccc3c(c2)OCO3)CC1	61*	120	-38	154	-4	-18
COc1ccc(-c2csc(NC(=O)c3c(OC)cccc3OC)n2)cc1	·	90	·	216	·	6
Cc1ccc(S(=O)(=O)N2CCCC2C(=O)NCc2ccncc2)cc1 (centres undefined)	·	92	·	220	·	0
COc1ccc(NC(=O)Nc2cccc3c2O[C@@H](CN(C)S(=O)(=O)c2cn(C)cn2)[C@@H](C)CN([C@H](C)CO)C3=O)cc1	·	101	·	429	·	·
Cc1cc(=O)nc2c3ccccc3n(C(C)C(=O)NCCC(C)C)n12 (centres undefined)	-11	97	14	666	·	5
CC(C)CC(=O)N1CCN(CC2CC=CCC2)CC1 (centres undefined)	38	104	57*	412	0	2
CS(=O)(=O)c1ccc(C(=O)Nc2ccc(N3CCCCC3)cc2)c(Cl)c1	47	86	-28	128	-1	12
Cc1ccc(C)c(CN2CCC(CNC(=O)Nc3ccc(F)c(Cl)c3)CC2)c1	·	105	·	424	·	1
CS(=O)(=O)n1nc(-c2ccc(Cl)cc2)nc1N	-8	101	-19	162	1	4
O=C(O)c1ccc2ncsc2c1	56*	93	92*	465	·	-2
COc1cccc(C(=O)NCCN2C(=O)S/C(=C/c3cccs3)C2=O)c1OC	11	85	-62	304	1	10
O=C(O)c1c[nH]c2c(C(F)(F)F)cccc2c1=O	7	102	53*	665	-1	0
CCc1ccccc1NC(=O)Cn1nc(C(F)(F)F)c2c1CCC2	-2	102	-2	130	0	1
O=S(=O)(O)c1ccc(O)c2cc(Nc3ccccc3)ccc12	·	38*	·	·	·	·
CCN(C(=O)CN1C(=O)/C(=C/c2ccccc2)SC1=S)C1CCS(=O)(=O)C1 (centres undefined)	·	·	·	276	·	9
CCCCN(Cc1cc2cc(OC)ccc2[nH]c1=O)C(=O)c1ccccn1	5	·	65*	266	-3	7
CCC(C)c1ccc(NC(=O)c2cccnc2)cc1 (centres undefined)	27	101	-10	370	-1	-2

Assay outcomes (PubChem BioAssay)
